The source of these data is ChEMBL document CHEMBL1124737, “Synthesis and alpha 2-adrenoceptor effects of substituted catecholimidazoline and catecholimidazole analogues in human platelets” (J Med Chem, 1990).

The species named for assay [1] is Homo sapiens. The assay is described as follows: Inhibition potency against primary wave responses to epinephrine. It is filed as functional, organism-based. As to conditions: read-out: pA2 (converted).
For assay [2], the species on record is Homo sapiens. The assay is described as follows: Log concentration that produces maximum response against epinephrine-induced platelet aggregation. The class given is functional, organism-based.
The species entered for assay [3] is Homo sapiens. Briefly: Inhibition of U-46,619 + phentolamine by the compound in response of AGG. It is filed as functional, organism-based. Summed up:
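Human citrated platelet-rich plasma was incubated with 1 mM aspirin. Phentolamine (1 μM) was added 1 min before the drug and 2 min before U46619, used at the minimal maximally-aggregating concentration. Turbidometric aggregation was followed, and IC50 was based on the maximal transmittance change at 4 min, from percent inhibition versus log concentration plots. Data are from 3–5 preparations.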

For assay [4], the species on record is Homo sapiens. Briefly: Stimulatory activity against serotonin secretion (SEC). It is filed as functional, organism-based.
The target in assay [5] is Serotonin (5-HT) receptor. The assay is described as follows: Inhibition of U-46,619 by the compound in response of SEC. It is filed as functional, Homo sapiens. Summed up: (§1)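 Inducer at the minimum concentration giving maximal aggregation; inhibitor added 1 min before it. Dense-granule secretion measured as release of radioactivity. U46619 runs include 1 mM aspirin. IC50 from percent inhibition vs log concentration; 3–5 preparations.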

For assay [6], the species on record is Homo sapiens. Briefly: Inhibition of Arachidonic acid by the compound in response of AGG. It is filed as functional, organism-based. A digest of the protocol:
(§2)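 Human platelet-rich plasma from medication-free volunteers, citrate anticoagulated (9:1). Inducer at the minimum concentration giving maximal aggregation. Inhibitor added 1 min before inducer. Turbidometric (Born) aggregation read as the maximal change in light-transmittance amplitude after 4 min. U46619 runs include 1 mM aspirin. IC50 taken from percent inhibition vs log concentration plots; 3–5 preparations.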

Assay [7] deals with Serotonin (5-HT) receptor. The assay is described as follows: Inhibition of Arachidonic acid by the compound in response of SEC. The class given is functional, Homo sapiens. A digest of the protocol: as §1
Assay [8] has as its target Serotonin (5-HT) receptor. The assay is described as follows: Inhibition of U-46,619 + phentolamine by the compound in response of SEC. The class given is functional, Homo sapiens. A digest of the protocol: (§3)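 Phentolamine 1 μM added 1 min before the test drug and 2 min before the inducer (AA or U46619, at minimum maximally effective concentration). Aspirin 1 mM in U46619 runs. Secretion read as radioactivity release. IC50 from percent inhibition vs log concentration; 3–5 preparations.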

In assay [9] the target is Serotonin (5-HT) receptor. The assay is described as follows: Inhibition of ADP by the compound in response of SEC. It is filed as functional, Homo sapiens. Summed up:
as §1

Assay [10] is filed under the species Homo sapiens. Briefly: Inhibition of AA+phentolamine by the compound in response of AGG. It is filed as functional, organism-based. A digest of the protocol: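 Citrated platelet-rich plasma from medication-free human volunteers was read by Born turbidometric aggregometry. Phentolamine (1 μM) was added 1 min before the drug and 2 min before arachidonic acid, used at the minimum concentration giving maximal aggregation. IC50 was taken from the maximal change in light transmittance after 4 min, read from percent inhibition versus log concentration plots. Data are from 3–5 preparations.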

The species named for assay [11] is Homo sapiens. The assay is described as follows: Inhibition of ADP by the compound in response of AGG. It is filed as functional, organism-based. A digest of the protocol:
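The drug was added 1 min before ADP, used at the minimum concentration giving maximal aggregation, in citrated human platelet-rich plasma from medication-free donors. Born turbidometric aggregometry was used. IC50 came from the maximal change in light transmittance after 6 min, using percent inhibition versus log concentration plots. Data are from 3–5 preparations.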

The species entered for assay [12] is Homo sapiens. Briefly: Inhibition of U-46,619 by the compound in response of AGG. The class given is functional, organism-based. Summed up:
as §2

The target of assay [13] is Serotonin (5-HT) receptor. The assay is described as follows: Inhibition of AA+phentolamine by the compound in response of SEC. The class given is functional, Homo sapiens. Summed up: as §3
The species named for assay [14] is Homo sapiens. Briefly: Log concentration that produces maximum response against epinephrine-induced platelet aggregation (primary wave AGG). It is filed as functional, organism-based.
The species named for assay [15] is Homo sapiens. Briefly: Effective concentration for primary wave aggregation was determined. It is filed as functional, organism-based. Summed up: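 Citrated (9:1) platelet-rich plasma from medication-free human donors. Compound given alone to platelets preincubated 1 min with 1 mM aspirin. Born turbidometric aggregation, maximal change in light transmittance amplitude. EC50 taken from individual plots of percent response versus log concentration. Values in parentheses give number of experiments.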

The species named for assay [16] is Homo sapiens. Briefly: Effective concentration for secondary wave aggregation was determined. It is filed as functional, organism-based.
Assay [17] is filed under the species Homo sapiens. Briefly: Inhibitory concentration of compound against primary aggregation of induced by R-8. It is filed as functional, organism-based.

The structures appear in SMILES notation.

For the molecule `Oc1ccc(C[C@H]2CNC=N2)cc1O`, the Kb in assay [1] is 3.24 µM.

A word on the EC50: it is the concentration needed to bring the measured effect to its halfway point. Turning to `Oc1ccc(C(O)c2ncc[nH]2)cc1O` (configuration not stated), the EC50 in [2] was 38.9 µM.

As a reminder, the IC50 is the point on the concentration scale where inhibition reaches its midpoint. Regarding `Cl.Oc1ccc(Cc2ncc[nH]2)cc1O`, the IC50 in assay [3] is 741 µM; in assay [4], 36.3 µM; in assay [6], 661 µM; in [10], 145 µM; in assay [11], 263 µM; in [12] it was 1620 µM. The “Log IC50” value in [5] was -2.81; in assay [7], -3.18; in assay [8], -3.09; in assay [9] it was -3.46; in assay [13] it was -3.79.

For `Oc1ccc(C[C@@H]2CNC=N2)cc1O`, the EC50 was 5.13 µM in assay [14], 5.03 µM in assay [15] and 4.89 µM in [16].

With `COC(=O)[C@@H]1[C@H]2C[C@H]3c4[nH]c5ccccc5c4CCN3C[C@@H]2CC[C@@H]1O` [YOHIMBINE], the IC50 in assay [17] was found to be 1.1 µM.
